Experimental data taken from article PMC9064604 (RSC Advances, 2019).
Where two headings read alike, the source gives them in different places.

How the values were obtained:
murine melanoma B16-F10 = assay: Cell viability assay; assay type: cell-based; settings: read-out: IC50 B16-F10, dark
[1] = tested on: human colorectal adenocarcinoma HT-29; assay: Cell viability assay; assay type: cell-based; settings: read-out: IC50 HT-29, dark
[2] = tested on: triple negative human breast adenocarcinoma MDA-MB-231; assay: Cell viability assay; assay type: cell-based; settings: MDA-MB-231, 72 h, read-out: IC50 MDA-MB-231, dark
[3] = tested on: human colon adenocarcinoma Caco-2; assay: Cell viability assay; assay type: cell-based; settings: Caco-2, 72 h, read-out: IC50 Caco-2, dark
[4] = tested on: human alveolar adenocarcinoma A549; assay: Cell viability assay; assay type: cell-based; settings: A549, 72 h, read-out: IC50 A549, dark
A549 cells = assay: Quantification of cellular uptake by LC-MS/MS; assay type: cell-based, human
How it was run: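 A549 cells (1.2 × 10⁵/well) adhered overnight, then received 3 μM test compound. Medium was removed immediately or after 1, 3, 6, 12 or 24 h in the dark at 37 °C/5% CO₂. Cells were washed with PBS/1.5% DMSO, scraped into acetonitrile, sonicated and centrifuged. Extracts were quantified by LC-MS/MS against external standards (0.02–0.25 μM in A549 extract). Per-cell concentration assumed 1.7 pL cell volume; n = 4, mean ± SEM.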

IC50 (murine melanoma B16-F10; Mus musculus, B16-F10, 72 h) | IC50 [2] | IC50 [3] | IC50 [4] | IC50 ([1]; Homo sapiens, HT-29, 72 h) | SMILES | IC50 (murine melanoma B16-F10; dark, 72 h, WST-1, mean ± SEM) | IC50 ([1]; dark, 72 h, WST-1, mean ± SEM) | maximum cellular concentration per cell (A549 cells; 3 μM, A549, assuming average cell volume of 1.7 pL and homogeneous distribution) | time at which cellular uptake was optimal / plateaued (A549 cells; A549, 3 μM)
– | – | – | – | – | N.N.[Cl][Pt][Cl] [Cisplatin, cisplatin] | 7.7 ± 0.2 µM | > 100 µM | – | –
> 100 µM | > 100 µM | > 100 µM | > 100 µM | > 100 µM | Cc1cc(-c2ccccc2)c2ccc3c(-c4ccccc4)cc(C)nc3c2n1 [BC, bathocuproine] | – | – | 2000 μM per cell | 3 h
> 100 µM | 37.5 ± 0.14 µM | > 100 µM | > 100 µM | > 100 µM | c1ccc(-c2ccccn2)nc1 [bipy, 2,2′-bipyridine] | – | – | – | –
